From ChEMBL document CHEMBL1821637, “Selective cytotoxicity of oxysterols through structural modulation on rings A and B. Synthesis, in vitro evaluation, and SAR” (J Med Chem, 2011)
pIC50: −log10 of the molar value.

Columns and labels:
HT-29 [1] = test: Selectivity index, ratio of IC50 for human ARPE19 cells to IC50 for human HT-29 cells; assay type: functional
HT-29 [2] = test: Cytotoxicity against human HT-29 cells assessed as cell viability after 48 hrs by alamar blue assay; assay type: functional, cell-based; conditions: for pIC50: HT-29, 48 h
Outline: (§1)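 Alamar Blue viability assay on the human cell line named (origins given: HT-29 colorectal adenocarcinoma, HepG2 hepatocellular carcinoma, LAMA-84 myeloid leukemia, A549 lung adenocarcinoma, PC3 prostate metastasis, MCF-7 breast adenocarcinoma, ARPE-19 retinal pigment epithelium, BJ skin fibroblast). Exposure was 48 h. Sterol stocks were made in DMSO. IC50 is the concentration inhibiting 50% of cellular growth, given as the mean of at least three separate experiments.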

HepG2 = test: Cytotoxicity against human HepG2 cells assessed as cell viability after 48 hrs by alamar blue assay; assay type: functional, cell-based; conditions: for pIC50: HepG2, 48 h; outline: as §1
BJ = test: Cytotoxicity against human BJ cells assessed as cell viability after 48 hrs by alamar blue assay; assay type: cell-based; conditions: for pIC50: Homo sapiens, BJ; for Activity: human, bj; outline: as §1
PC-3 = test: Cytotoxicity against human PC3 cells assessed as cell viability after 48 hrs by alamar blue assay; assay type: functional, cell-based; conditions: for pIC50: PC-3, 48 h; outline: as §1
[3] = Cytotoxicity against human ARPE19 cells assessed as cell viability after 48 hrs by alamar blue assay; assay type: cell-based, ARPE-19; conditions: for pIC50: Homo sapiens, ARPE-19, 48 h; for Activity: human, arpe-19, 48 h; outline: as §1
LAMA-84 = test: Cytotoxicity against human LAMA-84 cells assessed as cell viability after 48 hrs by alamar blue assay; assay type: functional, cell-based; conditions: for pIC50: LAMA-84, 48 h; outline: as §1
HT-29 [4] = test: Cytotoxicity against human HT-29 cells assessed as inhibition of cell growth after 96 hrs by alamar blue assay; assay type: functional, cell-based; conditions: HT-29, 96 h
Outline: (§2)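 HT-29 and ARPE-19 cells exposed for 96 h. ARPE-19 seeded at 5 10^3 cells/well for this period. Sterol stocks in DMSO. Viability by Alamar Blue. IC50 is the concentration inhibiting 50% of cellular growth, mean of at least three separate experiments.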

[5] = Cytotoxicity against human ARPE19 cells assessed as inhibition of cell growth after 96 hrs by alamar blue assay; assay type: cell-based; conditions: ARPE-19, 96 h; outline: as §2
A549 = test: Cytotoxicity against human A549 cells assessed as cell viability after 48 hrs by alamar blue assay; assay type: functional, cell-based; conditions: for pIC50: A549, 48 h
Outline: as §1, with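 “DMSO.” for “DMSO. IC50 is the concentration inhibiting 50% of cellular growth, given as the mean of at least three separate experiments.”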

SH-SY5Y = test: Cytotoxicity against human SH-SY5Y cells assessed as cell viability after 48 hrs by alamar blue assay; assay type: functional, cell-based
Outline: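 SH-SY5Y cells grown in DMEM/F12 (1:1) with L-glutamine, 10% heat-inactivated FBS, 100 units/mL penicillin and 0.1 mg/mL streptomycin, pH 7.4. Seeded at 5 10^3 cells/well and exposed to the sterols (DMSO stocks) for 48 h. Alamar Blue read-out. IC50 is the concentration inhibiting 50% of growth, mean of at least three separate experiments.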

MCF7 = test: Cytotoxicity against human MCF7 cells assessed as cell viability after 48 hrs by alamar blue assay; assay type: functional, cell-based; conditions: for pIC50: MCF7, 48 h; outline: as §1

## CO[C@@H]1C[C@H]2[C@@H]3CC[C@H]([C@H](C)CCCC(C)C)[C@@]3(C)CC[C@@H]2[C@@]2(C)CC[C@H](O)C[C@]12O
HT-29 [1]
  Ratio IC50: 2.58
HT-29 [2]
  pIC50: 5.00
HepG2
  pIC50: 4.88
BJ
  pIC50: 4.76
PC-3
  pIC50: 4.76
[3]
  pIC50: 4.59
LAMA-84
  pIC50: 5.37

## CC(=O)O[C@H]1CC[C@]2(C)[C@H]3CC[C@]4(C)[C@@H]([C@H](C)CCCC(C)C)CC[C@H]4[C@@H]3CC[C@@]2(O)[C@H]1O
HT-29 [1]
  Ratio IC50: 1.75
HT-29 [4]
  pIC50: 4.75
HT-29 [2]
  pIC50: 4.73
[5]
  pIC50: 4.66
[3]
  pIC50: 4.49

## CC(C)CCC[C@@H](C)[C@H]1CC[C@H]2[C@@H]3C/C(=N\O)[C@@]4(O)C[C@@H](O)CC[C@]4(C)[C@H]3CC[C@]12C
HT-29 [1]
  Ratio IC50: 1.99
HT-29 [2]
  pIC50: 4.92
HepG2
  pIC50: 4.88
BJ
  pIC50: 4.77
PC-3
  pIC50: 4.82
A549
  pIC50: 4.82
[3]
  pIC50: 4.63
SH-SY5Y
  pIC50: 4.77

## CC(C)CCC[C@@H](C)[C@H]1CC[C@H]2[C@@H]3[C@@H](O)[C@@H](O)[C@@]4(O)C[C@@H](O)CC[C@]4(C)[C@H]3CC[C@]12C
HT-29 [1]
  Ratio IC50: 1.54
HT-29 [2]
  inhibition: Dose-dependent effect
  pIC50: 4.86
HepG2
  inhibition: Dose-dependent effect
  pIC50: 4.86
BJ
  pIC50: 4.71
  Activity: Non-toxic
MCF7
  inhibition: Dose-dependent effect
  pIC50: 4.88
PC-3
  inhibition: Dose-dependent effect
  pIC50: 4.76
A549
  inhibition: Dose-dependent effect
  pIC50: 4.76
[3]
  pIC50: 4.67
  Activity: Non-toxic
LAMA-84
  inhibition: Dose-dependent effect
  pIC50: 5.29
SH-SY5Y
  pIC50: 4.69
  inhibition: Dose-dependent effect

## CC(=O)O[C@H]1CC[C@]2(C)[C@H]3CC[C@]4(C)[C@@H]([C@H](C)CCCC(C)C)CC[C@H]4[C@@H]3[C@@H](OC(C)=O)[C@@H](O)[C@@]2(O)C1
HT-29 [1]
  Ratio IC50: 1.44
HT-29 [4]
  pIC50: 4.78
HT-29 [2]
  pIC50: 4.70
[5]
  pIC50: 4.71
[3]
  pIC50: 4.54

## CC(=O)N[C@@H]1C[C@H]2[C@@H]3CC[C@H]([C@H](C)CCCC(C)C)[C@@]3(C)CC[C@@H]2[C@@]2(C)CC[C@H](O)C[C@]12O
HT-29 [1]
  Ratio IC50: 1.31
HT-29 [2]
  pIC50: 4.84
HepG2
  pIC50: 4.94
PC-3
  pIC50: 4.72
A549
  pIC50: 4.84
[3]
  pIC50: 4.72

## CC(C)CCC[C@@H](C)[C@H]1CC[C@H]2[C@@H]3CC[C@@]4(O)[C@@H](O)[C@@H](O)CC[C@]4(C)[C@H]3CC[C@]12C
HT-29 [2]
  pIC50: 4.47
HepG2
  pIC50: 4.46
PC-3
  pIC50: 4.45
A549
  pIC50: 4.50

## CC(=O)O[C@@H]1C[C@H]2[C@@H]3CC[C@H]([C@H](C)CCCC(C)C)[C@@]3(C)CC[C@@H]2[C@@]2(C)CC[C@H](O)C[C@]12O
HT-29 [1]
  Ratio IC50: 2.58
HT-29 [4]
  pIC50: 5.18
HT-29 [2]
  pIC50: 5.17
HepG2
  pIC50: 4.92
BJ
  pIC50: 4.87
MCF7
  pIC50: 4.96
PC-3
  pIC50: 4.88
A549
  pIC50: 4.88
[3]
  pIC50: 4.75
LAMA-84
  pIC50: 5.41
SH-SY5Y
  pIC50: 4.91

## CC(=O)O[C@@H]1[C@H]2[C@@H]3CC[C@H]([C@H](C)CCCC(C)C)[C@@]3(C)CC[C@@H]2[C@@]2(C)CC[C@H](O)C[C@]2(O)[C@@H]1OC(C)=O
HT-29 [1]
  Ratio IC50: 0.85
HT-29 [4]
  pIC50: 4.83
HT-29 [2]
  inhibition: Dose-dependent effect
  pIC50: 4.88
HepG2
  inhibition: Dose-dependent effect
  pIC50: 4.93
BJ
  pIC50: 4.99
  Activity: Toxic
MCF7
  inhibition: Dose-dependent effect
  pIC50: 4.88
PC-3
  inhibition: Dose-dependent effect
  pIC50: 4.99
A549
  inhibition: Dose-dependent effect
  pIC50: 4.86
[3]
  pIC50: 4.95
  Activity: Toxic
LAMA-84
  inhibition: Dose-dependent effect
  pIC50: 5.19
SH-SY5Y
  pIC50: 4.86
  inhibition: Dose-dependent effect

## CC(=O)O[C@H]1[C@@H](O)CC[C@]2(C)[C@H]3CC[C@]4(C)[C@@H]([C@H](C)CCCC(C)C)CC[C@H]4[C@@H]3CC[C@@]12O
HT-29 [1]
  Ratio IC50: 2.46
HT-29 [4]
  pIC50: 4.73
HT-29 [2]
  pIC50: 4.82
[5]
  pIC50: 4.65
[3]
  pIC50: 4.43

## CC(=O)O[C@H]1CC[C@@]2(C)C(=C[C@H](O)[C@H]3[C@@H]4CC[C@H]([C@H](C)CCCC(C)C)[C@@]4(C)CC[C@@H]32)C1
HT-29 [1]
  Ratio IC50: 1.58
HT-29 [4]
  pIC50: 4.91
[5]
  pIC50: 4.63
[3]
  pIC50: 4.33

## CC(=O)O[C@H]1CC[C@]2(C)[C@H]3CC[C@]4(C)[C@@H]([C@H](C)CCCC(C)C)CC[C@H]4[C@@H]3C[C@@H](OC(C)=O)[C@@]2(O)C1
HT-29 [1]
  Ratio IC50: 1.49
HT-29 [4]
  pIC50: 4.60
HT-29 [2]
  pIC50: 4.37
[5]
  pIC50: 4.45
[3]
  pIC50: 4.19

## CC(=O)O[C@H]1CC[C@]2(C)[C@H]3CC[C@]4(C)[C@@H]([C@H](C)CCCC(C)C)CC[C@H]4[C@@H]3C[C@@H](O)[C@@]2(O)C1
HT-29 [1]
  Ratio IC50: >3.09
[5]
  pIC50: 4.28
[3]
  pIC50: < 4.22

## CC(C)CCC[C@@H](C)[C@H]1CC[C@H]2[C@@H]3C[C@@H](O)[C@@]4(O)[C@@H](O)[C@@H](O)CC[C@]4(C)[C@H]3CC[C@]12C
HT-29 [1]
  Ratio IC50: 2.24
HT-29 [2]
  inhibition: Dose-dependent effect
  pIC50: 5.04
HepG2
  inhibition: Dose-dependent effect
  pIC50: 4.90
BJ
  pIC50: 4.75
  Activity: Non-toxic
MCF7
  inhibition: Dose-dependent effect
  pIC50: 4.84
PC-3
  inhibition: Dose-dependent effect
  pIC50: 4.77
A549
  inhibition: Dose-dependent effect
[3]
  pIC50: 4.69
  Activity: Non-toxic
LAMA-84
  inhibition: Dose-dependent effect
  pIC50: 5.29
SH-SY5Y
  pIC50: 4.84
  inhibition: Dose-dependent effect

## CC(=O)O[C@H]1CC[C@]2(C)[C@H]3CC[C@]4(C)[C@@H]([C@H](C)CCCC(C)C)CC[C@H]4[C@@H]3[C@@H](O)[C@@H](O)[C@@]2(O)C1
HT-29 [1]
  Ratio IC50: 1.62
HT-29 [4]
  pIC50: 4.83
HT-29 [2]
  pIC50: 4.73
[5]
  pIC50: 4.62
[3]
  pIC50: 4.52
